Experimental data reported in ChEMBL document CHEMBL1127562, “N-substituted spirosuccinimide, spiropyridazine, spiroazetidine, and acetic acid aldose reductase inhibitors derived from isoquinoline-1,3-diones. 2” (J Med Chem, 1994).
Calls of active or inactive are those of the source. The rule behind the calls is not given here.

Tests used:
[1] = target: Aldo-keto reductase family 1 member B1 (Bos taurus) (UniProt P16116); assay: Inhibition of aldose reductase activity in partially purified bovine lens preparation at 10e-5 M
Procedure, shortened: (§1)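 Partially purified bovine lens aldose reductase. Reduction of DL-glyceraldehyde substrate followed spectrophotometrically. Activity expressed as average inhibition at the tested concentrations, 1×10^-5, 1×10^-6, 1×10^-7 and 4×10^-6 M as printed; IC50 in M where given.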

[2] = system: Rattus norvegicus; assay: Tested for in vivo inhibition of galactitol accumulation in the sciatic nerve of galactose-fed rats at the dose of 1.1 (mg/kg/day); NS=Not significant
[3] = system: Rattus norvegicus; assay: Tested for in vivo inhibition of galactitol accumulation in the lens of galactose-fed rats at the dose of 54.8 (mg/kg/day); NS=Not significant; type: functional, organism-based; conditions: Lens of camera-type eye
[4] = system: Rattus norvegicus; assay: Tested for in vivo inhibition of galactitol accumulation in the sciatic nerve of galactose-fed rats at the dose of 54.8 (mg/kg/day); type: functional
Procedure, shortened: (§2)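 Rats fed a 20% galactose diet for 4 days, with test compound given in the diet at the stated daily dose (mg/kg/day). Read-out is inhibition of galactitol (polyol) accumulation in sciatic nerve. Values are % inhibition, mean ± SEM of six animals; p < 0.01 unless marked (some p < 0.05). NS = no significant inhibition of polyol accumulation. Tolrestat was the reference standard.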

[5] = system: Rattus norvegicus; assay: Tested for in vivo inhibition of galactitol accumulation in the lens of galactose-fed rats at the dose of 25.0 (mg/kg/day); NS=Not significant; type: functional, organism-based; conditions: Lens of camera-type eye
[6] = system: Rattus norvegicus; assay: Tested for in vivo inhibition of galactitol accumulation in the sciatic nerve of galactose-fed rats. at the dose of 25.0 (mg/kg/day); NS=Not significant; type: functional, organism-based; procedure, shortened: as §2
[7] = target: Aldo-keto reductase family 1 member B1 (Bos taurus) (UniProt P16116); assay: Inhibition of aldose reductase activity in partially purified bovine lens preparation at 4*10 e-8 M
[8] = system: Rattus norvegicus; assay: Tested for in vivo inhibition of galactitol accumulation in the sciatic nerve of galactose-fed rats at the dose of 47.9 (mg/kg/day); type: functional
Procedure, shortened: (§3)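 Rats were given a 20% galactose diet for 4 days, with the test compound administered in the diet. Sciatic nerve galactitol accumulation was measured, and activity is given as % inhibition at the stated daily dose (mg/kg/day). Values are mean ± SEM, n = 6 animals; p < 0.01 unless indicated. NS means no significant inhibition of polyol accumulation.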

[9] = system: Rattus norvegicus; assay: Tested for in vivo inhibition of galactitol accumulation in the lens of galactose-fed rats at the dose of 47.9 (mg/kg/day); type: functional, Lens of camera-type eye
[10] = system: Rattus norvegicus; assay: Tested for in vivo inhibition of galactitol accumulation in the lens of galactose-fed rats at the dose of 22 (mg/kg/day); NS=Not significant; type: functional, organism-based; conditions: Lens of camera-type eye
[11] = system: Rattus norvegicus; assay: Tested for in vivo inhibition of galactitol accumulation in the sciatic nerve of galactose-fed rats at the dose of 22 (mg/kg/day); NS=Not significant; type: functional, organism-based; procedure, shortened: as §3
[12] = system: Rattus norvegicus; assay: Tested for in vivo inhibition of galactitol accumulation in the sciatic nerve of galactose-fed rats at the dose of 24.5 (mg/kg/day); type: functional; procedure, shortened: as §3
[13] = system: Rattus norvegicus; assay: Tested for in vivo inhibition of galactitol accumulation in the lens of galactose-fed rats at the dose of 24.5 (mg/kg/day); NS=Not significant; type: functional, organism-based; conditions: Lens of camera-type eye
[14] = system: Rattus norvegicus; assay: Tested for in vivo inhibition of galactitol accumulation in the sciatic nerve of galactose-fed rats at the dose of 91.6 (mg/kg/day); NS=Not significant; type: functional, organism-based; procedure, shortened: as §2
[15] = system: Rattus norvegicus; assay: Tested for in vivo inhibition of galactitol accumulation in the lens of galactose-fed rats at the dose of 91.6 (mg/kg/day); NS=Not significant; type: functional, organism-based; conditions: Lens of camera-type eye
Procedure, shortened: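 Galactosemic rats were fed 20% galactose for 4 days, with the compound mixed into the diet. […] galactitol accumulation was measured, and activity is given as % inhibition at the stated daily dose (mg/kg/day). Values are mean ± SEM of six animals; p < 0.01 unless indicated. NS means no significant inhibition of polyol accumulation.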

[16] = system: Rattus norvegicus; assay: Tested for in vivo inhibition of galactitol accumulation in the sciatic nerve of galactose-fed rats at the dose of 26.2 (mg/kg/day); NS=Not significant; type: functional, organism-based; procedure, shortened: as §3
[17] = system: Rattus norvegicus; assay: Tested for in vivo inhibition of galactitol accumulation in the lens of galactose-fed rats at the dose of 46.1 (mg/kg/day); NS=Not significant; type: functional, organism-based; conditions: Lens of camera-type eye
[18] = system: Rattus norvegicus; assay: Tested for in vivo inhibition of galactitol accumulation in the sciatic nerve of galactose-fed rats at the dose of 46.1 (mg/kg/day); NS=Not significant; type: functional, organism-based; procedure, shortened: as §3
[19] = system: Rattus norvegicus; assay: Tested for in vivo inhibition of galactitol accumulation in the sciatic nerve of galactose-fed rats at the dose of 5.3 (mg/kg/day); NS=Not significant; type: functional, organism-based; procedure, shortened: as §2
[20] = system: Rattus norvegicus; assay: Tested for in vivo inhibition of galactitol accumulation in the lens of galactose-fed rats at the dose of 5.3 (mg/kg/day); NS=Not significant; type: functional, organism-based; conditions: Lens of camera-type eye
[21] = system: Rattus norvegicus; assay: Tested for in vivo inhibition of galactitol accumulation in the sciatic nerve of galactose-fed rats at the dose of 102.8 (mg/kg/day); NS=Not significant; type: functional, organism-based; procedure, shortened: as §3
[22] = system: Rattus norvegicus; assay: Tested for in vivo inhibition of galactitol accumulation in the lens of galactose-fed rats at the dose of 102.8 (mg/kg/day); NS=Not significant; type: functional, organism-based; conditions: Lens of camera-type eye
[23] = system: Rattus norvegicus; assay: Tested for in vivo inhibition of galactitol accumulation in the lens of galactose-fed rats at the dose of 48 (mg/kg/day); NS=Not significant; type: functional, organism-based; conditions: Lens of camera-type eye
[24] = system: Rattus norvegicus; assay: Tested for in vivo inhibition of galactitol accumulation in the sciatic nerve of galactose-fed rats at the dose of 48 (mg/kg/day); type: functional; procedure, shortened: as §2
[25] = target: Aldo-keto reductase family 1 member B1 (Bos taurus) (UniProt P16116); assay: Compound was tested in vitro for inhibition of aldose reductase activity in partially purified bovine lens preparation at 10e-5 M; Not significant; NS=Not significant; procedure, shortened: as §1
[26] = system: Rattus norvegicus; assay: Tested for in vivo inhibition of galactitol accumulation in the sciatic nerve of galactose-fed rats at the dose of 47 (mg/kg/day); NS=Not significant; type: functional, organism-based; procedure, shortened: as §3

SMILES: CCN1C(=O)CC2(C(=O)N(C)C(=O)c3ccc(Cl)cc32)C1=O (stereo not given)
- inhibition [1]: inactive
- inhibition [2]: inactive

SMILES: COC(=O)N(C(=O)OC)N1C(=O)CC2(C(=O)N(Cc3ccc(Br)cc3F)C(=O)c3ccccc32)C1=O (stereo not given)
- inhibition [3]: inactive
- inhibition [1]: inactive
- Inhibition [4]: 50%

SMILES: O=C(O)CC1C(=O)N(Cc2ccc(Br)cc2F)C(=O)c2ccc(Cl)cc21 (stereo not given)
- inhibition [5]: inactive
- inhibition [6]: inactive
- inhibition [7]: 57%

SMILES: COC(=O)NC(=O)CC1C(=O)N(C)C(=O)c2ccc(C(F)(F)F)cc21 (stereo not given)
- inhibition [1]: 51%
- Inhibition [8]: 52%
- Inhibition [9]: 26%

SMILES: COc1c(CC(=O)O)c2ccccc2c(=O)n1Cc1ccc(Br)cc1F
- inhibition [10]: inactive
- inhibition [11]: inactive

SMILES: CCOC(=O)NC(=O)CC1C(=O)N(C)C(=O)c2ccc(Cl)cc21 (stereo not given)
- Inhibition [12]: 21%
- inhibition [1]: inactive
- inhibition [13]: inactive

SMILES: CCCN1C(=O)c2ccccc2C(CC(=O)NC(=O)OC)C1=O (stereo not given)
- inhibition [14]: inactive
- inhibition [15]: inactive
- inhibition [1]: inactive

SMILES: O=C(O)CN1C(=O)CC2(C1=O)C(=O)N(Cc1ccc(Br)cc1F)C(=O)c1ccc(F)cc12 (stereo not given)
- inhibition [1]: 60%
- inhibition [16]: inactive

SMILES: COc1ccc2c(c1)C(=O)N(Cc1ccc(Br)cc1F)C(=O)C2CC(=O)O (stereo not given)
- inhibition [17]: inactive
- inhibition [7]: 61%
- inhibition [18]: inactive

SMILES: CN1C(=O)c2ccc(Cl)cc2C(CC(N)=O)C1=O (stereo not given)
- inhibition [19]: inactive
- inhibition [20]: inactive
- inhibition [1]: inactive

SMILES: O=C(O)CC1C(=O)N(Cc2ccc(Br)cc2F)C(=O)c2ccccc21 (stereo not given)
- inhibition [21]: inactive
- inhibition [22]: inactive
- inhibition [7]: 50%

SMILES: COC(=O)NC(=O)CC1C(=O)N(Cc2ccc(Br)cc2F)C(=O)c2ccccc21 (stereo not given)
- inhibition [23]: inactive
- inhibition [1]: 84%
- Inhibition [24]: 96%

SMILES: CN1C(=O)CC2(C(=O)N(Cc3ccc(Br)cc3F)C(=O)c3ccc(F)cc32)C(=O)N1C (stereo not given)
- inhibition [25]: inactive
- inhibition [26]: inactive
